Where only a bound is given, the exact number is not on record here.

The experiment concerns Plasmodium falciparum. Nature of the experiment: In vitro antimalarial activity against Plasmodium falciparum Dd2. The format is functional, organism-based. In outline: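 P. falciparum Dd2 grown in RPMI 1640 with 10% heat-treated human serum and 3 mg/l gentamycin, 0.3% parasitaemia, 2.5% haematocrit; compounds 0.3 to 100 μM. After 48 h, [8-³H]hypoxanthine added and incubated a further 18 h. Cells filtered, washed, and incorporated radioactivity counted by scintillation to give IC50.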
In turn, `N=C(N)c1cccc(NC(=O)Nc2cccc(S(=O)(=O)NCc3ccccc3)c2)c1` displayed an IC50 of 6200 nM.
With `N=C(N)c1ccc(NC(=O)Nc2ccc(S(=O)(=O)NCc3c(F)ccc(F)c3F)cc2)cc1` the figure was 210 nM; with `N=C(N)c1cccc(NC(=O)Nc2ccc(S(=O)(=O)NCc3ccc(F)c(F)c3)cc2)c1`, 1110 nM; with `N=C(N)c1cccc(NC(=O)Nc2cccc(S(=O)(=O)NCc3c(F)ccc(F)c3F)c2)c1`, 250 nM.
Then `N=C(N)c1ccc(NC(=O)Nc2cccc(S(=O)(=O)NCc3ccccc3)c2)cc1`, with 410 nM; and `N=C(N)c1cccc(NC(=O)Nc2ccc(S(=O)(=O)N3CCc4ccccc4C3)cc2)c1`, with 610 nM; and `N=C(N)c1ccc(NC(=O)Nc2ccc(S(=O)(=O)NCc3ccccc3)cc2)cc1`, with 400 nM.
With `N=C(N)c1cccc(NC(=O)Nc2cccc(C(=N)N)c2)c1` [AMICARBALIDE] the figure was 5 nM; with `N=C(N)c1cccc(NC(=O)Nc2cccc(S(=O)(=O)NCc3ccc(S(N)(=O)=O)cc3)c2)c1`, 980 nM.
As to `N=C(N)c1cccc(NC(=O)Nc2ccc(S(=O)(=O)Nc3cccc4ccccc34)cc2)c1`, half-maximal inhibition (IC50) required 17000 nM.
With `N=C(N)c1cccc(NC(=O)Nc2ccc(S(=O)(=O)NCc3ccc(F)cc3F)cc2)c1` the figure was 1110 nM; with `N=C(N)c1cccc(NC(=O)Nc2ccc(S(=O)(=O)Nc3ccccc3)cc2)c1`, 9000 nM.
For `N=C(N)c1cccc(NC(=O)Nc2ccc(S(=O)(=O)Nc3ccc4ccccc4c3)cc2)c1`, the IC50 was 8200 nM.
Then `N=C(N)c1cccc(NC(=O)Nc2ccc(S(=O)(=O)NCc3ccc(F)cc3)cc2)c1`, with 320 nM; and `N=C(N)c1cccc(NC(=O)Nc2ccc(S(=O)(=O)NCCO)cc2)c1`, with 890 nM; and `N=C(N)c1cccc(NC(=O)Nc2ccc(S(=O)(=O)NCc3cccc(F)c3)cc2)c1`, with 500 nM.
`N=C(N)c1cccc(NC(=O)Nc2ccc(S(=O)(=O)NCc3cc(F)c(F)cc3F)cc2)c1` showed an IC50 of 1800 nM.
Then `N=C(N)c1cccc(NC(=O)Nc2ccc(S(=O)(=O)NCc3ccccc3F)cc2)c1`, with 620 nM.
Take `CNS(=O)(=O)c1ccc(NC(=O)Nc2cccc(C(=N)N)c2)cc1`: half-maximal inhibition (IC50) was put at 3000 nM.
Then `N=C(N)c1ccc(NC(=O)Nc2cccc(S(=O)(=O)NCc3ccc(S(N)(=O)=O)cc3)c2)cc1`, with greater than 2500 nM.
With `CCCCNS(=O)(=O)c1ccc(NC(=O)Nc2cccc(C(=N)N)c2)cc1` the figure was 3900 nM.
With `N=C(N)c1cccc(NC(=O)Nc2ccc(S(=O)(=O)NCc3c(F)ccc(F)c3F)cc2)c1` the figure was 17 nM; with `N=C(N)c1cccc(NC(=O)Nc2ccc(S(=O)(=O)NCc3ccc(S(N)(=O)=O)cc3)cc2)c1`, 7 nM; with `N=C(N)c1cccc(NC(=O)Nc2ccc(S(=O)(=O)NCCN3CCOCC3)cc2)c1`, greater than 2500 nM.
In turn, `N=C(N)c1ccc(NC(=O)Nc2cccc(S(=O)(=O)NCc3c(F)ccc(F)c3F)c2)cc1` came in with an IC50 of 190 nM.
With `N=C(N)c1cccc(NC(=O)Nc2ccc(S(=O)(=O)NCc3ccccc3)cc2)c1` the figure was 450 nM; with `N=C(N)c1ccc(NC(=O)Nc2ccc(S(=O)(=O)NCc3ccc(S(N)(=O)=O)cc3)cc2)cc1`, 90 nM.
Then `N=C(N)c1cccc(NC(=O)Nc2ccc(S(N)(=O)=O)cc2)c1`, with greater than 4900 nM.

The record behind these values is ChEMBL document CHEMBL1147526, “Sulfonyl-phenyl-ureido benzamidines; a novel structural class of potent antimalarial agents” (Bioorg Med Chem Lett, 2004).
